The target in test [1] is T1, DNA polymerase lambda (Homo sapiens) (UniProt Q9UGP5).
T1 sequence (whole entry): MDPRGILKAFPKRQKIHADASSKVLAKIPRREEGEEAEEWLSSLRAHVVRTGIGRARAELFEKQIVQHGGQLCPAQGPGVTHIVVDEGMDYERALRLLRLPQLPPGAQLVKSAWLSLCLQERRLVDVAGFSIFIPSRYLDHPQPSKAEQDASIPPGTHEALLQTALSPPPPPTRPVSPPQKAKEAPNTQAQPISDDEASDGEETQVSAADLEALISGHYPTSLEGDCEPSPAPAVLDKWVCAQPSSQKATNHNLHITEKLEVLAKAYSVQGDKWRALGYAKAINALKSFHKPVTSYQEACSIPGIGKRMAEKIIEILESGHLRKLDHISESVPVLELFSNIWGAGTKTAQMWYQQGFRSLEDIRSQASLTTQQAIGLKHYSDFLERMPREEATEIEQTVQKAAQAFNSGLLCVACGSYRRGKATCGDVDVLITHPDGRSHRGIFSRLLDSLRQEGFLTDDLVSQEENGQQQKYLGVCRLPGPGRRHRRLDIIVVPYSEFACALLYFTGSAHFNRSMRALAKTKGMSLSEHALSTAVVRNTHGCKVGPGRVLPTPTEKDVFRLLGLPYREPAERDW
As to the kind of experiment: Inhibition of human recombinant full length DNA polymerase lambda TdT-like activity using [3H]dNTP as substrate after 10 mins by scintillation counting analysis. The gist of the method: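 Full-length recombinant human pol λ (>90% pure) was tested for template-independent activity. Acid-insoluble radioactivity was counted, and ID50 came from dose–response fitting.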

For another test, the target named is DNA polymerase beta (Homo sapiens, UniProt P06746). As to the kind of experiment: Inhibition of human recombinant DNA polymerase beta.
Test [2] concerns the target T1, DNA polymerase lambda (Homo sapiens). As to the kind of experiment: Inhibition of human recombinant full length DNA polymerase lambda using [3H]dTTP as substrate and 10 poly(dA)/oligo(dT) as template-primer after 15 mins by scintillation counting analysis. The procedure, abridged: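 Recombinant full-length human pol λ at 50 nM was assayed with 0.2 μM poly(dA)/oligo(dT)10:1 (3′-OH ends) and 5 μM [3H]dTTP (5 Ci/mmol). Incubation was 15 min at 37 °C. TCA precipitates were scintillation counted.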

Another test concerns HeLa. Nature of the test: Cytotoxicity against TdT-deficient human HeLa cells assessed as growth inhibition after 24 to 48 hrs by MTT assay. It is filed as cell-based. The procedure, abridged: (§1)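 MOLT-4 cells were grown in RPMI-1640 and HeLa cells in DMEM, with 10% FCS at 37 °C. Cells were seeded at 10^5 per well, given 24 h to attach, then exposed to compounds (0.1–100 range) for 24 or 48 h. MTT at 1 mg/mL was added for 2 h at 37 °C, formazan was dissolved in DMSO, and absorbance read at 550 nm versus 0.5% DMSO vehicle. IC50 was obtained by regression, in triplicate.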

A further test relates to MOLT-4. Nature of the test: Cytotoxicity against human MOLT4 cells overexpressing TdT assessed as growth inhibition after 24 to 48 hrs by MTT assay. It is filed as functional, cell-based. The procedure, abridged: as §1
Test [3] deals with DNA nucleotidylexotransferase (Homo sapiens, UniProt P04053). As to the kind of experiment: Inhibition of human recombinant TdT using [3H]dNTP as substrate after 10 mins by scintillation counting analysis. The procedure, abridged: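 TdT was from Trevigen. TCA-precipitated radioactivity was counted. ID50 came from dose–response fitting. For kinetics, DNA or dNTP was varied at increasing inhibitor, and Ki was obtained via Cheng–Prusoff for a competitive model.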
Sequence of DNA nucleotidylexotransferase (P04053 whole entry): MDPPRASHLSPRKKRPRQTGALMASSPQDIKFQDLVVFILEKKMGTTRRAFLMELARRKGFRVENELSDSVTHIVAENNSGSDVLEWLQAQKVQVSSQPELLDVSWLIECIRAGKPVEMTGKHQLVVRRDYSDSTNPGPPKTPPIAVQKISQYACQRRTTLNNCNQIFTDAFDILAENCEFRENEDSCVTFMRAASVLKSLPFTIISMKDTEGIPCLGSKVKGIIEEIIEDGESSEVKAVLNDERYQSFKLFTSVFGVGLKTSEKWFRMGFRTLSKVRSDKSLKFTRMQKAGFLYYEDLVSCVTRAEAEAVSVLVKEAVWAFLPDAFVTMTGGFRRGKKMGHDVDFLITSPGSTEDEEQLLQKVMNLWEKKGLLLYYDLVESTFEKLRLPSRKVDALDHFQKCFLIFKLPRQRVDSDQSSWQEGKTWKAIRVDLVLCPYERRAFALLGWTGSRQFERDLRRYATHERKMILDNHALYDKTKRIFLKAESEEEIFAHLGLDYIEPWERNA

As for `O=C(/C=C/c1cn(Cc2ccccc2)c2ccccc12)CC(=O)C(=O)O`, the ID50 in test [1] was 1.7 µM; in test [2], above 40 µM; in test [3], 7.9 µM. Further, the IC50 at DNA polymerase beta was above 40 µM; in the test on HeLa it was above 40 µM; in the test on MOLT-4, 15 µM.

For the compound `CCOC(=O)C(=O)CC(=O)/C=C/c1cn(Cc2ccccc2)c2ccccc12`, the ID50 in test [1], in test [2] and in test [3] was above 40 µM throughout. Also, the half-maximal inhibitory concentration (IC50) at DNA polymerase beta, with HeLa and in the test on MOLT-4 was above 40 µM in each case.

With `CCOC(=O)C(=O)CC(=O)/C=C/c1cn(C=C(C)C)c2ccccc12`, the ID50 in test [1], in test [2] and in test [3] was above 40 µM each time. In addition, the IC50 on DNA polymerase beta is above 40 µM.

Take `N#Cc1ccc(Cn2cc(C(=O)c3ccccc3)cc2/C=C/C(=O)CC(=O)C(=O)O)cc1`: the ID50 in test [1] was above 40 µM; in test [2] it was above 40 µM; in test [3], 6.8 µM. Also, the IC50 on DNA polymerase beta was 40 µM; in the test with HeLa, above 40 µM; with MOLT-4, 40 µM.

On to `CCOC(=O)C(=O)CC(=O)/C=C/c1cc(C(=O)c2ccccc2F)c[nH]1`, for which the ID50 in test [1] was 27 µM; in test [2] it was above 40 µM; in test [3], 20 µM. For the same compound, the IC50 at DNA polymerase beta is above 40 µM; in the test on HeLa, above 40 µM; in the test on MOLT-4, 15 µM.

Turning to `O=C(/C=C/c1cc(C(=O)c2cccc(F)c2)c[nH]1)CC(=O)C(=O)O`, the results for the ID50 in test [1], in test [2] and in test [3] were 35 µM, above 40 µM and 0.78 µM, respectively. Moreover, the IC50 on DNA polymerase beta, in the test on HeLa and in the test with MOLT-4 was above 40 µM each time.

`N#Cc1ccc(Cn2cc(/C=C/C(=O)CC(=O)C(=O)O)c3ccccc32)cc1`: the ID50 in test [1] is 34 µM; in test [2], above 40 µM; in test [3] it was 1.4 µM. For the same compound, the IC50 at DNA polymerase beta was 40 µM; in the test on HeLa it was above 40 µM; in the test on MOLT-4, above 40 µM.

As to `CCOC(=O)C(=O)CC(=O)/C=C/c1cc(C(=O)c2ccc(F)cc2)c[nH]1`, the ID50 in test [1] was above 40 µM; in test [2] it was 11 µM; in test [3], 4.1 µM. The IC50 on DNA polymerase beta is above 40 µM; in the test on HeLa, above 40 µM; with MOLT-4 it was 6.3 µM.

On to `O=C(/C=C/c1cn(Cc2ccc(Cl)cc2)c2ccccc12)CC(=O)C(=O)O`, for which the ID50 was above 40 µM in test [1], above 40 µM in test [2] and 10 µM in test [3]. The IC50 at DNA polymerase beta is above 40 µM; in the test with HeLa, above 40 µM; with MOLT-4, 19 µM.

Regarding `CCOC(=O)C(=O)CC(=O)/C=C/c1cc(C(=O)c2ccccc2)cn1Cc1ccccc1`, the ID50 in test [1], in test [2] and in test [3] was above 40 µM in each case. The half-inhibitory concentration (IC50) on DNA polymerase beta was above 40 µM.

As for `C/C=C/Cn1cc(/C=C/C(=O)CC(=O)C(=O)O)c2ccccc21`, the ID50 was 5 µM in test [1], above 40 µM in test [2] and 7.3 µM in test [3]. Moreover, the concentration for half-maximal inhibition (IC50) at DNA polymerase beta, in the test with HeLa and in the test with MOLT-4 was above 40 µM in each case.

Take `C/C=C/Cn1cc(/C=C/C(=O)CC(=O)C(=O)OCC)c2ccccc21`: the ID50 in test [1], in test [2] and in test [3] was above 40 µM throughout. In addition, the IC50 on DNA polymerase beta was above 40 µM.

`CCOC(=O)C(=O)CC(=O)/C=C/c1cn(Cc2ccc(F)cc2)c2ccccc12`: the ID50 in test [1], in test [2] and in test [3] was above 40 µM in each case. Also, the IC50 on DNA polymerase beta is above 40 µM.

Take `CCOC(=O)C(=O)CC(=O)/C=C/c1cn(Cc2ccc(Cl)cc2)c2ccccc12`: the ID50 in test [1] is above 40 µM; in test [2], above 40 µM; in test [3] it was 40 µM. Moreover, the IC50 on DNA polymerase beta was above 40 µM.

On to `CCOC(=O)C(=O)CC(=O)/C=C/c1cc(C(=O)c2ccccc2)cn1Cc1ccc(F)cc1`, for which the ID50 in test [1], in test [2] and in test [3] was above 40 µM throughout. Further, the half-inhibitory concentration (IC50) on DNA polymerase beta is above 40 µM.

Take `O=C(/C=C/c1cc(C(=O)c2ccccc2)cn1Cc1ccccc1)CC(=O)C(=O)O`: the ID50 is 20 µM in test [1], above 40 µM in test [2] and 16 µM in test [3]. The IC50 at DNA polymerase beta, in the test with HeLa and with MOLT-4 was above 40 µM in each case.

For `CCOC(=O)C(=O)CC(=O)/C=C/c1cn(CC(=O)N(C)C)c2ccccc12`, the ID50 in test [1], in test [2] and in test [3] was above 40 µM each time. Besides, the IC50 at DNA polymerase beta is above 40 µM.

As for `CCCCn1cc(/C=C/C(=O)CC(=O)C(=O)OCC)c2ccccc21`, the ID50 in test [1], in test [2] and in test [3] was above 40 µM throughout. Further, the IC50 on DNA polymerase beta was above 40 µM.

As to `CC(C)=Cn1cc(/C=C/C(=O)CC(=O)C(=O)O)c2ccccc21`, the figures for the ID50 in test [1], in test [2] and in test [3] were 9 µM, above 40 µM and 13.8 µM, respectively. The IC50 at DNA polymerase beta was above 40 µM; with HeLa it was above 40 µM; with MOLT-4, 30 µM.

With `C/C=C/n1cc(/C=C/C(=O)CC(=O)C(=O)OCC)c2ccccc21`, the ID50 in test [1], in test [2] and in test [3] was above 40 µM each time. Besides, the IC50 at DNA polymerase beta was above 40 µM.

Consider `CCCn1cc(/C=C/C(=O)CC(=O)C(=O)O)c2ccccc21`, for which the ID50 in test [1] is above 40 µM; in test [2], above 40 µM; in test [3] it was 3.1 µM. Besides, the results for the IC50 at DNA polymerase beta, with HeLa and with MOLT-4 were above 40 µM, above 40 µM and 50 µM, respectively.

For the compound `CCCn1cc(/C=C/C(=O)CC(=O)C(=O)OCC)c2ccccc21`, the ID50 in test [1], in test [2] and in test [3] was above 40 µM each time. Also, at DNA polymerase beta, the IC50 is above 40 µM.

Turning to `CCOC(=O)C(=O)CC(=O)/C=C/c1cn(CCC(C)C)c2ccccc12`, the ID50 in test [1], in test [2] and in test [3] was above 40 µM throughout. Besides, the IC50 on DNA polymerase beta is above 40 µM.

Regarding `CCOC(=O)C(=O)CC(=O)/C=C/c1cn(-c2ccc(O)cc2)c2ccccc12`, the ID50 in test [1], in test [2] and in test [3] was above 40 µM each time. Besides, the IC50 on DNA polymerase beta was above 40 µM.

With `CCOC(=O)C(=O)CC(=O)/C=C/c1cn(-c2ccccc2)c2ccccc12`, the ID50 in test [1], in test [2] and in test [3] was above 40 µM throughout.

As for `C=C(C)Cn1cc(/C=C/C(=O)CC(=O)C(=O)OCC)c2ccccc21`, the ID50 in test [1], in test [2] and in test [3] was above 40 µM in each case. Moreover, at DNA polymerase beta, the IC50 was above 40 µM.

In the case of `CCOC(=O)C(=O)CC(=O)/C=C/c1cn(CC(=O)N2CCOCC2)c2ccccc12`, the ID50 in test [1], in test [2] and in test [3] was above 40 µM throughout. Besides, on DNA polymerase beta, the IC50 is above 40 µM.

As for `CCOC(=O)C(=O)CC(=O)/C=C/c1cn(-c2ccc(Cl)cc2)c2ccccc12`, the ID50 was above 40 µM in test [1], 6 µM in test [2] and above 40 µM in test [3]. Besides, on DNA polymerase beta, the IC50 was above 40 µM.

In the case of `CCOC(=O)C(=O)CC(=O)/C=C/c1cn(Cc2ccc(C#N)cc2)c2ccccc12`, the ID50 in test [1], in test [2] and in test [3] was above 40 µM in each case. The IC50 at DNA polymerase beta is above 40 µM.

Regarding `CCOC(=O)C(=O)CC(=O)/C=C/c1cc(C(=O)c2ccccc2)cn1Cc1ccc(C#N)cc1`, the ID50 in test [1], in test [2] and in test [3] was above 40 µM each time. Also, the IC50 at DNA polymerase beta was above 40 µM.

Take `CCOC(=O)C(=O)CC(=O)/C=C/c1cn(Cc2ccc(O)cc2)c2ccccc12`: the ID50 in test [1] was above 40 µM; in test [2] it was above 40 µM; in test [3], 40 µM. At DNA polymerase beta, the IC50 is above 40 µM.

Consider `CCOC(=O)C(=O)CC(=O)/C=C/c1cn(Cc2ccc(OC)cc2)c2ccccc12`, for which the ID50 in test [1], in test [2] and in test [3] was above 40 µM throughout. The IC50 on DNA polymerase beta was above 40 µM.

The values are drawn from ChEMBL document CHEMBL2440062, “New nucleotide-competitive non-nucleoside inhibitors of terminal deoxynucleotidyl transferase: discovery, characterization, and crystal structure in complex with the target” (J Med Chem, 2013).
